# Screening results (PubChem)
# CAL PDZ FP-1 – inhibitors of human CAL PDZ peptide binding | purified CAL PDZ, TMR-peptide fluorescence polarization, 1 h | 300,000 tested, 0.92% active | AID 602252 | Q9HD26 | inhibition, % at 24.9 µM;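 active = mean inhibition of at least 30% with at least half of replicates also reaching 30%; inconclusive = no clear call, values can overlap the other calls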;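 note: 0% = DMSO neutral control and 100% = excess unlabeled competitor peptide PRC23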
# dFosB act – enhances mouse delta FosB homodimer DNA binding; AID 493131; P13346; 340,000 tested, 0.99% active; purified delta FosB, TAMRA-CDK5 oligo fluorescence polarization; percent of positive-control signal above neutral wells; activation, % at 25 µM;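 active = mean activation above about 17%, with every replicate also reaching it, limit read from the data, passing the limit was not always enough; inconclusive = only one of the two conditions met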
# Target sequence (P13346 whole entry, looked up): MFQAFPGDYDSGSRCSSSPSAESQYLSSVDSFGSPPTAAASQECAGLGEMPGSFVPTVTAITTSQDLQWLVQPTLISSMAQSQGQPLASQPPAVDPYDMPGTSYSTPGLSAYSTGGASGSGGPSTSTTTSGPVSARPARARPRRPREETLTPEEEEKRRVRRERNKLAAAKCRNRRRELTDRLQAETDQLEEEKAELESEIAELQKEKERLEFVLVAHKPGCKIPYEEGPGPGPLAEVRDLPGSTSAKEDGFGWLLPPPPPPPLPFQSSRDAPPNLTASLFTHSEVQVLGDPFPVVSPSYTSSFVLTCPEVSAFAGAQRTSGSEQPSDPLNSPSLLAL
# NTR1 agonist – activates human neurotensin receptor 1 | AID 493036 | P30989 | 330,000 tested, 0.17% active | NTR1-U2OS beta-arrestin-GFP spot imaging, agonist mode | activation, % at 20 µM;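 active = activation at or above 40% of the spot to cytoplasm intensity ratio, with at least 20 cells analyzed; inconclusive = wells under 20 cells, flagged as cytotoxic or low count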;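 note: 0% = DMSO without peptide and 100% = 100 nM NTR1 peptide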
# CAL PDZ FP-2 – inhibitors of human CAL PDZ peptide binding; Q9HD26; purified CAL PDZ, TMR-peptide fluorescence polarization, 1 h; inhibition, % at 20 µM; 330,000 tested, 0.02% active; AID 504414;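 active = highest replicate inhibition of at least 40%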;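 note: plate controls were DMSO neutral control wells for no effect and unlabeled competitor peptide control wells for full effect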
#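 Test system: tagged CAL PDZ domain / Buffer or medium: sodium phosphate/NaCl buffer pH 7.4 with TCEP, IgG, Thesit / Reagent: TMR-labelled reporter peptide T*-PRC34 bound in PDZ groove / Compound dosing: single point, 20 µM / Schedule: 1 h incubation at room temperature before polarization reading / Technique: fluorescence polarization (mP) / Benchmarks: unlabelled peptide, DMSO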
# PKA-R1A activ – activators of PKA-R1A complex; P00514+P68181; PKA-R1A dissociation, Cy5-IP20 fluorescence polarization; scaled: DMSO 0%, 113 µM cGMP 100%; activation, % at 11.4 µM; 340,000 tested, 0.083% active;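 active = percent activation above the mean of all tested compounds plus 3 SD, cut at about 19% in these data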;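 note: higher means more PKAc released from R1A so a rise in polarization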
# PKA-R2B act – PKA-R2B complex activation | PKA-R2B holoenzyme dissociation, Cy5-IP20 fluorescence polarization; R2B truncated from residue 108, S112A mutant; 0% DMSO only, 100% 113 µM cGMP | activation, % at 11.4 µM | 340,000 tested, 0.079% active;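 active = activation above a cutoff set at the mean over all compounds plus 3 SD, cut at about 18% in these data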;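 note: higher means more holoenzyme dissociation and a rise in polarization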
# NTR1 ag confirm – confirmation of agonists of human NTR1. shares compounds with NTR1 agonist. NTR1-U2OS beta-arrestin-GFP translocation imaging. activation, % at 20 µM. 480 tested, 38% active. AID 504550;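 active = mean activation at 20 µM of at least 40%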;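 note: 0% = DMSO without peptide and 100% = 100 nM NTR1 peptide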
# * marks the source's active call; other numbers are inactive results; ? = inconclusive; . = no result shown. Most compounds without a hit are left out; they make up all but 2% or so of the library.
SMILES,CAL PDZ FP-1,dFosB act,NTR1 agonist,CAL PDZ FP-2,PKA-R1A activ,PKA-R2B act,NTR1 ag confirm
Cc1ccc(NC(=O)c2ccc(Nc3c([N+](=O)[O-])cc([N+](=O)[O-])cc3[N+](=O)[O-])cc2)cc1,0,-21,46*,-1,-11,11,22
COc1ccc(OC)c(Nc2nc3ccc(C)cc3n3cnnc23)c1,0,-4,22,0,1,1,.
O=C(/C=C/Nc1ccc(S(=O)(=O)Nc2ncccn2)cc1)c1ccc(Cl)c(Cl)c1,9,-27,0,-1,2,-11,.
O=C(Nc1cccc(S(=O)(=O)N2CCCCC2)c1)c1ccc2c(=O)n3c(nc2c1)CCCCC3,-4,-4,43*,-5,-8,9,26
CC(C)(C)OC(=O)NCc1ccc(CNC(=O)c2[nH]cnc2C(=O)NCC(=O)OCc2ccccc2)cc1,1,-12,56*,-1,-4,-14,31
Nc1ncnc2c1ncn2[C@@H]1O[C@H](CNC(=O)[C@@H](N)C2CCCCC2)[C@@H](O)[C@H]1O,-2,2,3,0,-1,4,.
Oc1ccccc1-n1c(-c2ccccc2)ccc1-c1ccccc1,2,-3,51*,-1,-2,-6,6
C[C@H](NC(=O)c1nc[nH]c1C(=O)N[C@@H](Cc1ccccc1)C(=O)OC(C)(C)C)C(=O)OCc1ccccc1,-3,-5,41*,0,4,-6,14
COc1ccc(CCNC(=O)CSc2nc(=O)[nH]c3c2CCC3)cc1OC,.,-11,0,0,-3,12,.
O=C(NNC(=S)Nc1ccccc1)c1cc(-c2cccnc2)nc2ccccc12,3,-23,2,-2,7,1,.
O=C(Nc1ccc(F)cc1)C1CCN(C(=O)c2ccc(F)cc2)CC1,.,-3,-2,0,1,-7,.
c1ccc(C(c2ccccc2)N2CCN(c3nc4ccccc4n4cnnc34)CC2)cc1,.,.,42*,.,.,.,50*
CCN(CC)CCn1c(=S)[nH]c2cc(C(=O)NCCc3ccc(OC)c(OC)c3)ccc2c1=O,.,.,.,.,-2,-2,.
C[C@H]1C=CC(=O)O[C@H]1c1ccccc1,2,0,41*,-2,-7,-2,37
CC(C)C[C@H](NC(=O)c1[nH]cnc1C(=O)N[C@@H](C)c1ccccc1)C(=O)OCc1ccccc1,-1,-9,42*,-1,-12,-9,63*
O=C(COC(=O)CNC(=O)c1ccc(Cl)c([N+](=O)[O-])c1)NCC1CCCO1 (centres undefined),-2,8,3,0,-4,-8,.
COc1cccc(/C=C/C(=O)c2cccc([N+](=O)[O-])c2)c1OC,4,-5,59*,0,-5,-10,59*
CC1CC(N(C(=O)c2ccc(Cl)cc2)c2ccccc2)c2ccccc2N1C(=O)c1ccco1 (centres undefined),-1,1,2,-1,1,2,.
CC(C)(C)C1CCc2c(sc(NC(=O)CSc3ncn[nH]3)c2C#N)C1 (centres undefined),-3,-8,41*,14,-10,-6,31
O=C(Nc1cccc(-c2cccc(Cl)c2)c1)C1CCN(Cc2nccs2)CC1,.,.,.,.,-2,0,.
O=C(NC(=S)Nc1nc2c(s1)CSc1ccccc1-2)c1ccccc1,1,5,62*,.,9,-2,1
CC(C)S(=O)(=O)c1csc(NC(=O)Nc2cc(Cl)ccc2Cl)c1Cl,12,-11,42*,-2,3,-1,12
O[C@@H]1C[C@H](c2ccc(Cl)cc2)N(Cc2cccs2)C[C@H]1n1cc(-c2ccc(F)cc2)nn1,.,.,.,.,6,-10,.
O=C(CSc1n[nH]c(-c2ccncc2)n1)Nc1ccccc1C(F)(F)F,-1,2,0,-1,0,-5,.
Cc1cccc(NC(=O)c2ccc3c(c2)C(=O)N(c2ccccc2C)C3=O)n1,-1,-12,1,-2,0,-8,.
SMILES,CAL PDZ FP-1,dFosB act,NTR1 agonist,CAL PDZ FP-2,PKA-R1A activ,PKA-R2B act,NTR1 ag confirm
O=C(CSc1nc(-c2ccccc2)cc(C(F)(F)F)n1)N1CCOCC1,96*,-4,-2,-1,7,0,.
O=C(c1ccc(Cl)cc1)N1CCC2CC1c1cc(-c3ccccc3)ccc12 (centres undefined),3,-5,.,0,3,3,.
O=C(Nc1ccc(N2CCN(C(=O)c3ccco3)CC2)c(Cl)c1)c1cc2ccccc2o1,-4,4,42*,-1,0,5,63*
CC(=O)Nc1ccc(NC(=O)c2ccccc2N(C)S(=O)(=O)c2ccccc2)cc1,.,0,1,0,-3,-7,.
CCOc1ccc(C2c3[nH]c4ccccc4c3C[C@H]3C(=O)N(C4CC4)CC(=O)N23)cc1OC (some centres undefined),0,-12,-1,0,2,9,.
C[C@@H]1CN([C@@H](C)CO)S(=O)(=O)c2ccc(Br)cc2O[C@H]1CN(C)C(=O)c1ccncc1,.,.,.,.,-13,-3,.
C=CCNC(=O)/C(=C\c1ccco1)NC(=O)c1ccco1,65*,7,1,-3,0,-1,.
COc1cc(N/N=C(\C)c2ccc(O)c(C)c2)nc(-c2ccccc2)n1,-1,-4,53*,0,2,-7,20
CN(C)c1ccc(CNC(=O)C2CCN(S(=O)(=O)c3ccc4c(c3)oc(=O)n4C)CC2)cc1,1,0,0,-3,9,-5,.
CCC(=O)N1CCN(c2ccc(NC(=O)c3cc4ccccc4o3)cc2Cl)CC1,1,0,37,.,-9,-7,.
CC(CCc1ccccc1)NC(=O)COC(=O)c1ccc(S(C)(=O)=O)c([N+](=O)[O-])c1 (centres undefined),-6,3,42*,-2,-12,-9,79*
CCOC(=O)N1CCc2c(sc3nc(SC(C)C)n(N)c(=O)c23)C1,-7,-15,7,-2,-6,-8,.
CC(=O)c1ccc(NC(=O)CSc2nc(N3CCOCC3)nc(N3CCOCC3)n2)cc1,-2,-10,-1,-1,-5,12,.
Cc1ccc(NC(=O)c2cc3c(s2)CCCC3)cc1S(=O)(=O)Nc1ccccc1Cl,-4,-7,2,-1,-6,0,.
Cc1ccc(C(=O)NCCc2ccc(S(=O)(=O)N3CCCC3)cc2)cc1,44*,-1,0,0,6,-6,.
CC(=O)Nc1cccc(NC(=O)COC(=O)CO/N=C(\C)c2ccc3c(c2)OCO3)c1,-1,-4,-2,-2,10,-3,.
